HDAC3 inhib: human HDAC3 inhibition; O15379; recombinant HDAC3, fluorogenic peptide/trypsin coupled, fluorescence; inhibition, % at 8.3 µM; 320,000 compounds, 0.15% hits; in the data active = inhibition above about 26%, passing the limit was not always enough
DSG3 Ab inh: inhibitors of pemphigus antibody binding to human desmoglein-3 | P32926 | DSG3-coupled beads, scFv-anti-DSG3-GFP binding, flow cytometry; hits give low values | binding (percent of control), % at 10 µM | 310,000 compounds, 0.48% hits;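 active = binding more than 3 SD below its plate's average and above zero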;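 note: hits lower antibody fragment binding to DSG3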
Target sequence (P32926 whole entry, looked up, the tested form may be a part): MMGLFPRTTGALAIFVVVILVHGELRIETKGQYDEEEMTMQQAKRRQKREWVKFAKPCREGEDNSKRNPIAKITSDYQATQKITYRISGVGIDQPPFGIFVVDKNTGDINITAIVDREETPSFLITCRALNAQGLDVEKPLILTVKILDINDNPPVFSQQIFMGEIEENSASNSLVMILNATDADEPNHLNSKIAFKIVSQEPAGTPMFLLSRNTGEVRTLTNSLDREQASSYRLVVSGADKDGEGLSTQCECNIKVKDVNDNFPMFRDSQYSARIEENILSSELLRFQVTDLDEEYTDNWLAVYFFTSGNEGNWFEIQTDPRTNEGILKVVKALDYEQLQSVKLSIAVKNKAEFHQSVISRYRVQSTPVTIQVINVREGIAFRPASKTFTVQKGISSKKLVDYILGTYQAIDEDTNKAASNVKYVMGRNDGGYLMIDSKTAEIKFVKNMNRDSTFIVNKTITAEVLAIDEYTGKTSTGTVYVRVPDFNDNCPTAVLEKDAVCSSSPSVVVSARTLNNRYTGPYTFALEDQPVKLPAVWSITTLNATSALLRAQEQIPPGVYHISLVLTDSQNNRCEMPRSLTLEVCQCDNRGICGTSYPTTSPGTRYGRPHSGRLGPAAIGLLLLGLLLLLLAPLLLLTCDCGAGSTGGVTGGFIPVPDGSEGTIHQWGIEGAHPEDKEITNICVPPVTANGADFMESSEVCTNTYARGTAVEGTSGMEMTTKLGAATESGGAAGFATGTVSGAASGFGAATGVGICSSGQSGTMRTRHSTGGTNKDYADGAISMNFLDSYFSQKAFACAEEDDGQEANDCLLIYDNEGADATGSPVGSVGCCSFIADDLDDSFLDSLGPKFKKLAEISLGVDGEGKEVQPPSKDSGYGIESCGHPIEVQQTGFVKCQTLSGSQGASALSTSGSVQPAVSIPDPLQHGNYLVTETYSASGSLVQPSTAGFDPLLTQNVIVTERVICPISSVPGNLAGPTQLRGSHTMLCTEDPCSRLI
GASC-1 inh: blocks human GASC-1 demethylase activity; Q9H3R0; 330,000 compounds, 0.069% hits; inhibition, % at 2.35 µM; AID 2099; GST-JMJD2C(1-420) H3K9me3 demethylation, DELFIA europium;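 active = more than half of a compound's replicate wells show inhibition beyond 50%, single wells judged on their own value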;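 note: signal counts dimethyl H3K9 product captured on neutravidin plate; 0% = median of DMSO wells and 100% = 0.3 times that DMSO median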
Arrestin-AP2 inh: blocks beta-arrestin peptide binding to AP2 adaptin; FITC-arrestin peptide / GST-AP2 beads, flow cytometry; AP2 beta2 appendage carries R879A mutation; 340,000 compounds, 0.31% hits; inhibition, % at 10 µM;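 active = inhibition above a set limit, near 3 SD of compounds lacking own fluorescence, cut at about 54% in these data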;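 note: plate controls were DMSO wells for no effect and 5 µM unlabelled arrestin peptide for full effect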
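system = GST-tagged AP2 beta2-adaptin appendage (R879A) on 4 µm glutathione beads | reagent = FITC-labelled arrestin peptide probe, 50 nM final | schedule = compound with beads 12 min RT, then probe 1 h RT | signal = HyperCyt-sampled flow cytometry, FL1 channel, ex 488/em 535 nm | read-out = percent response from loss of bead-bound FITC fluorescence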
LANA-H2B inh: blocks KSHV LANA binding to histone H2A/H2B | Q9QR71 | 320,000 compounds, 0.6% hits | inhibition, % (test concentration not listed) | cell-free LANA-H2A/H2B peptide, fluorescence polarization; in the data active = inhibition mostly above about 10%, no sharp cut-off; inactive = mostly below about 6.7%
T cell HTS: modulates CD8 T cell binding to vesicles. 2C CD8+ T cell-vesicle binding, flow cytometry; hits give low values. response (vesicle binding), % at 7 µM. 330,000 compounds, 0.068% hits. AID 2052;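 active = response, share of CD8 T cells binding vesicles, and their 90th percentile fluorescence all below set limits, cut at about 80% in these data, passing the limit was not always enough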;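 note: values below 100% mean blocked vesicle binding to the CD8+ T cells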
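Read-out – percent CD8+ FL2 mean versus row control · System – murine 2C transgenic CD8+ T lymphocytes · Times – 1.5 h cell–vesicle binding at 37 °C, then 20 min icy labelling · Control set – naked vesicles low, QL9 vesicles with vehicle high · Detection – cytometric PE anti-B7-1 and Alexa647 anti-CD8 signals after 1% paraformaldehyde fixation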
Arr AP2 CP1: human beta-arrestin and AP2 interaction inhibition, cherry pick | inhibition, % at 10 µM | shares compounds with Arrestin-AP2 inh | GST-AP2 beads, FITC arrestin peptide binding, flow cytometry; GST-fused beta2-adaptin appendage, R879A mutant | 1,300 compounds, 2% hits | AID 504908;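 active = inhibition above a set limit, roughly 3 SD of non-fluorescent compound noise, cut at about 38% in these data; inactive = inhibition at or below that limit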;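 note: loss of bead fluorescence from 50 nM FITC arrestin peptide bound to appendage; 0% = negative control wells and 100% = excess unlabelled arrestin peptide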
GST-FITC bead: disrupts GST binding to glutathione beads, arrestin-AP2 artifact | GST-fluorescein binding to GSH beads, fluorescence, counter-screen | inhibition, % at 10 µM | shares compounds with Arrestin-AP2 inh | 1,300 compounds, 2% hits;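 active = inhibition above 50%, about 3 SD of the inhibition seen with non-fluorescent compounds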;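 note: fluorescein maleimide labelled GST captured on 4 micron glutathione beads; higher means more loss of bead fluorescence from quenching or blocked binding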
The depositor's hits bear a star; i = inactive; ? = inconclusive; . = not tested or not shown. Shown are actives, neighbours in structure and some others; about 1.6% of the full set was active somewhere.

SMILES	HDAC3 inhib	DSG3 Ab inh	GASC-1 inh	Arrestin-AP2 inh	LANA-H2B inh	T cell HTS	Arr AP2 CP1	GST-FITC bead
CC(C)Cn1c(N)c(C(=O)COC(=O)c2cccn2C)c(=O)n(C)c1=O	3	100	4	31	1	158	-7	-2
CN(C)C(CNC(=O)CCNS(=O)(=O)c1ccccc1C(F)(F)F)c1ccccc1 (stereo not drawn)	-5	.	-11	58*	-1	527	10	-4
COc1ccc(CN(C)C(=O)c2cccc(S(=O)(=O)N3CCCc4ccccc43)c2)c(OC)c1OC	.	101	.	1	.	.	.	.
CC(C)Cn1c(N)c(C(=O)COC(=O)c2ccc(F)cc2)c(=O)n(C)c1=O	-1	98	5	13	3	183	3	-7
O=C(Nc1ccc(NC(=O)c2ccc([N+](=O)[O-])o2)cc1Cl)c1ccco1	-1	104	0	22	1	381	.	.
CC(=O)OC(COc1ccccc1)Cn1cnc2ccccc21 (stereo not drawn)	.	92	-5	55*	0	329	-6	-12
COC(=O)CCCCCN1C(=O)/C(=C\c2ccncc2)SC1=S	-4	110	3	23	0	286	.	.
COc1cc2c(cc1OC)CN(C(=S)Nc1ccc(OC(F)F)cc1)CC2	2	112	.	56*	-5	216	0	-3
COc1ccc(N/C=C2/Sc3ccccc3NC2=O)cc1	4	102	5	0	-9	499	.	.
Cc1ccc(CN2C(=O)CCC2C(=O)NCc2ccco2)cc1 (stereo not drawn)	1	104	-5	92*	3	336	13	1
CNc1nc(N(C)C)nc(N(C)C)n1	-3	194	8	4	7	106	.	.
CC(=O)N[C@@H]1[C@@H](O)[C@@H]2OC(c3ccccc3)OC[C@H]2O[C@@H]1N=[N+]=[N-] (stereo partly drawn)	0	104	7	56*	-6	156	12	-3
Clc1ccc(/C=C/c2nc3ccccc3[nH]2)cc1	-62	101	-6	22	-2	299	.	.
COc1ccc(NC(=O)CCN(c2ccc(OC)cc2)S(=O)(=O)c2ccc(C)c(C)c2)cc1	.	104	.	65*	.	.	3	-4
O=C(COC(=O)c1cccc(OC(F)F)c1)NCC1CCCO1 (stereo not drawn)	-5	92	-3	29	0	544	.	.
O=C(c1cnn2c(C(F)F)cc(-c3ccccc3)nc12)N1CCCc2ccccc21	-8	102	8	-8	18	179	5	3
O=C(COC(=O)c1cc(=O)c2ccccc2o1)Nc1ccc2ccccc2c1	-2	.	-47	2	4	259	.	.
O=C(N/N=C/c1cccn1-c1ccccc1)c1ccncc1	-1	95	.	58*	1	354	0	-7
COc1ccc(C2=C3C(=O)OCC3Cc3ncn(Cc4ccccc4)c32)cc1 (stereo not drawn)	9	104	-1	3	5	157	.	.
CCCC1NC(=O)c2cccnc2-n2c1nc1ccc(C)cc1c2=O (stereo not drawn)	.	110	.	.	.	.	.	.
CC(C)Cn1c(N)c(C(=O)COC(=O)c2ccccc2Cl)c(=O)n(C)c1=O	4	102	12	-17	-12	634	6	-3
Cc1noc(C)c1NC(=O)Nc1ccc2c(c1)CC(=O)N([C@@H](C)CO)C[C@@H](C)[C@@H](CN(C)C(=O)Nc1cccc3ccccc13)O2	-3	99	-25	23	2	419	.	.
CC(=O)Nc1ccc(C(=O)COC(=O)c2cc(C)oc2C)c(F)c1	9	101	1	72*	-1	362	0	-2
Cc1cc(NC(=O)c2ccccc2F)n(-c2nc3ccccc3[nH]2)n1	3	103	7	20	1	431	4	-7
O=C(O)c1cc2nc(-c3ccccc3)cc(-c3ccccc3)n2n1	-2	94	2	68*	-1	240	-10	1
SMILES	HDAC3 inhib	DSG3 Ab inh	GASC-1 inh	Arrestin-AP2 inh	LANA-H2B inh	T cell HTS	Arr AP2 CP1	GST-FITC bead
COc1ccc(-c2nc(C#N)c(N3CCC(C(N)=O)CC3)o2)cc1	-12	114	-10	4	-1	206	.	.
COc1ccc(S(=O)(=O)NCC2CCCN(Cc3cccc(C(C)=O)c3)C2)cc1 (stereo not drawn)	0	134	-5	62*	5	387	5	-1
N=c1oc2cc(O)ccc2cc1C(=O)Nc1ccc(Cl)cc1	-42	99	-9	3	-4	38	.	.
CCN(C(=O)Cn1cc(C(=O)C(=O)N2CCOCC2)c2ccccc21)c1ccccc1	.	97	1	66*	4	329	-8	1
O=C(CNC(=O)c1ccccc1Br)NCC(c1ccco1)N1CCCCC1 (stereo not drawn)	.	98	.	66*	.	.	3	-10
CCNC(=O)C(=O)NCc1ccncc1	19	107	-14	62*	2	203	4	-1
CN(C)C(=O)c1cc(C(=O)c2ccc(C(F)(F)F)cc2F)c[nH]1	4	97	-1	62*	-6	166	-18	1
COc1ccc(Cn2c(=O)[nH]c3cc(C(=O)N4CCN(c5ccc(C(C)=O)cc5)CC4)ccc3c2=O)cc1	1	100	2	25	4	340	.	.
O=C(CSc1nc2ccc([N+](=O)[O-])cc2[nH]1)c1ccc2ccccc2c1	8	93	-3	106*	-6	587	-5	4
Cc1c(N(C(=O)Nc2ccccc2)C2=NCC(C)S2)c(=O)n(-c2ccccc2)n1C (stereo not drawn)	-6	101	19	98*	-4	324	-3	-1
c1ccc(CCNCC2COc3ccccc3O2)cc1 (stereo not drawn)	-13	103	8	55*	-1	225	-11	0
Cc1c(NC(=O)c2ccc(N(C)S(=O)(=O)c3ccccc3)cc2)c(=O)n(-c2ccccc2)n1C	0	96	-21	54*	-4	300	-2	-7
CCOc1ccc(NC(=S)NNC(=S)Nc2cccc(C(F)(F)F)c2)cc1	?	112	-4	6	1	291	.	.
CC1(C)Oc2ccc3ccc(=O)oc3c2/C(=C/Nc2ccc(O)cc2)C1=O	-8	99	-3	55*	-3	358	-10	-4

Screening data (PubChem)
